Source: ChEMBL document CHEMBL2407075, “Sulphonamido-quinoxalines: search for anticancer agent” (Eur J Med Chem, 2013)

Assays:
Type in all cases: functional
SF-539 = assay: Growth inhibition of human SF539 cells after 48 hrs by sulforhodamine B assay; conditions: SF-539, 48 h; for CC50: read-out: LC50 (the source's name)
Method in brief: (§1)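 Adherent cells in RPMI 1640 with 5% FBS and 2 mM L-glutamine were plated at 5000–40,000 cells/well and grown 24 h. Five concentrations (0.01–100 µM, DMSO stock) were added for 48 h at 37 °C. Cells were fixed with cold TCA (10% final) and stained with SRB, read at 515 nm. GI50 came from log concentration–growth curves against time-zero and control plates.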

ACHN = assay: Growth inhibition of human ACHN cells assessed as cell growth at 10^-4 M after 48 hrs by sulforhodamine B assay; conditions: read-out: Activity
Method in brief: (§2)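 Five-dose NCI-60 run (0.01, 0.1, 1, 10 and 100 µM, as 10-fold dilutions from a DMSO stock made at 400× the top final level). Cells were grown in RPMI 1640 with 5% FBS and 2 mM glutamine and plated for 24 h. They were then exposed for 48 h at 37 °C and 5% CO2. TCA fixation was followed by SRB staining with A515 read-out. Percent growth was taken relative to time-zero and control plates.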

HOP-62 = assay: Growth inhibition of human HOP62 cells assessed as cell growth at 10^-7 M after 48 hrs by sulforhodamine B assay; conditions: HOP-62, 48 h, read-out: Activity
Method in brief: (§3)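 Five-dose screen at NCI. Cells in RPMI 1640 with 5% FBS and 2 mM L-glutamine, seeded at 5000–40,000 cells/well and grown 24 h at 37 °C, 5% CO2 before dosing, with time-zero plates TCA-fixed. Drug diluted from DMSO stock to 0.01, 0.1, 1, 10 and 100 µM final, 48 h. Cells fixed with cold TCA (10% final), stained with 0.4% SRB and read at 515 nm. Percent growth from Tz, control and test absorbances; GI50, TGI and LC50 from dose-response curves.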

NCI-H322M = assay: Growth inhibition of human NCI-H322M cells assessed as cell growth at 10^-8 M after 48 hrs by sulforhodamine B assay; conditions: read-out: Activity
HL-60(TB) = assay: Growth inhibition of human HL-60(TB) cells assessed as cell growth at 10^-7 M after 48 hrs by sulforhodamine B assay; conditions: HL-60, 48 h, read-out: Activity
Method in brief: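 HL-60(TB) suspension cells were treated 48 h at 37 °C within the five-dose series (0.01–100 µM), fixed with 16% final TCA and SRB-stained, read at 515 nm. Percentage growth at each concentration = (Ti−Tz)/(C−Tz)×100, or (Ti−Tz)/Tz×100 when Ti<Tz, with time-zero (Tz) and untreated control (C) plates.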

MCF7 = assay: Growth inhibition of human MCF7 cells assessed as cell growth at 10^-5 M after 48 hrs by sulforhodamine B assay; conditions: MCF7, 48 h, read-out: Activity
NCI-H23 = assay: Growth inhibition of human NCI-H23 cells assessed as cell growth at 10^-8 M after 48 hrs by sulforhodamine B assay; conditions: NCI-H23, 48 h, read-out: Activity
OVCAR-3 = assay: Growth inhibition of human OVCAR3 cells assessed as cell growth at 10^-4 M after 48 hrs by sulforhodamine B assay; conditions: OVCAR-3, 48 h, read-out: Activity
TK-10 [1] = assay: Growth inhibition of human TK10 cells assessed as cell growth at 10^-7 M after 48 hrs by sulforhodamine B assay; conditions: TK-10, 48 h, read-out: Activity
[2] = Growth inhibition of human HCC2998 cells assessed as cell growth at 10^-4 M after 48 hrs by sulforhodamine B assay; conditions: HCC 2998, 48 h, read-out: Activity; method in brief: as §3
A498 = assay: Growth inhibition of human A498 cells assessed as cell growth at 10^-8 M after 48 hrs by sulforhodamine B assay; conditions: A498, 48 h, read-out: Activity; method in brief: as §2
SF-295 = assay: Growth inhibition of human SF295 cells assessed as cell growth at 10^-6 M after 48 hrs by sulforhodamine B assay; conditions: SF-295, 48 h, read-out: Activity
A549 [3] = assay: Growth inhibition of human A549/ATCC cells after 48 hrs by sulforhodamine B assay; conditions: A549, 48 h; for CC50: read-out: LC50 (the source's name); method in brief: as §1
SNB-19 = assay: Growth inhibition of human SNB19 cells assessed as cell growth at 10^-5 M after 48 hrs by sulforhodamine B assay; conditions: SNB-19, 48 h, read-out: Activity
OVCAR-5 = assay: Growth inhibition of human OVCAR5 cells assessed as cell growth at 10^-5 M after 48 hrs by sulforhodamine B assay; conditions: OVCAR-5, 48 h, read-out: Activity
NCI-H460 = assay: Growth inhibition of human NCI-H460 cells assessed as cell growth at 10^-5 M after 48 hrs by sulforhodamine B assay; conditions: NCI-H460, 48 h, read-out: Activity
SW-620 = assay: Growth inhibition of human SW620 cells assessed as cell growth at 10^-5 M after 48 hrs by sulforhodamine B assay; conditions: SW-620, 48 h, read-out: Activity
HCT-116 = assay: Growth inhibition of human HCT116 cells assessed as cell growth at 10^-6 M after 48 hrs by sulforhodamine B assay; conditions: HCT-116, 48 h, read-out: Activity; method in brief: as §3
NCI-H226 = assay: Growth inhibition of human NCI-H226 cells after 48 hrs by sulforhodamine B assay; conditions: NCI-H226, 48 h, read-out: LC50 (the source's name); method in brief: as §1
MDA-MB-231 = assay: Growth inhibition of human MDA-MB-231 cells assessed as cell growth at 10^-6 M after 48 hrs by sulforhodamine B assay; conditions: MDA-MB-231, 48 h, read-out: Activity
CAKI-1 = assay: Growth inhibition of human CAKI-1 cells assessed as cell growth at 10^-6 M after 48 hrs by sulforhodamine B assay; conditions: CAKI-1, 48 h, read-out: Activity; method in brief: as §2
[4] = Growth inhibition of human HCC2998 cells assessed as cell growth at 10^-8 M after 48 hrs by sulforhodamine B assay; conditions: HCC 2998, 48 h, read-out: Activity; method in brief: as §3
A549 [5] = assay: Growth inhibition of human A549/ATCC cells assessed as cell growth at 10^-8 M after 48 hrs by sulforhodamine B assay; conditions: A549, 48 h, read-out: Activity; method in brief: as §2
IGROV-1 = assay: Growth inhibition of human IGROV1 cells assessed as cell growth at 10^-6 M after 48 hrs by sulforhodamine B assay; conditions: IGROV-1, 48 h, read-out: Activity; method in brief: as §3
UO-31 = assay: Growth inhibition of human UO31 cells assessed as cell growth at 10^-8 M after 48 hrs by sulforhodamine B assay; conditions: UO-31, 48 h, read-out: Activity
HCT-15 = assay: Growth inhibition of human HCT15 cells assessed as cell growth at 10^-7 M after 48 hrs by sulforhodamine B assay; conditions: HCT-15, 48 h, read-out: Activity; method in brief: as §3
TK-10 [6] = assay: Growth inhibition of human TK10 cells assessed as cell growth at 10^-8 M after 48 hrs by sulforhodamine B assay; conditions: TK-10, 48 h, read-out: Activity

For `O=S(=O)(Nc1ccc(Cl)cc1)c1ccc2nc(-c3ccccc3)c(-c3ccccc3)nc2c1`, the TGI (SF-539) was > 100 µM, the CC50 (SF-539) was > 100 µM and the growth at 100 µM (ACHN) was 76%. It also gave a growth at 0.1 µM (HOP-62) of 100%, a growth at 0.01 µM (NCI-H322M) of 93% and a growth at 0.1 µM (HL-60(TB)) of 99%. For the same compound, the growth at 10 µM (MCF7) was -16%, the growth at 0.01 µM (NCI-H23) was 97% and the growth at 100 µM (OVCAR-3) was 65%. For the same compound, the growth at 0.1 µM (TK-10 [1]) was 99%, the growth at 100 µM [2] was 85% and the growth at 0.01 µM (A498) was 75%. For the same compound, the growth at 1 µM (SF-295) was 82%, the TGI (A549 [3]) was > 100 µM and the CC50 (A549 [3]) was > 100 µM. For the same compound, the growth at 10 µM (SNB-19) was 17%, the growth at 10 µM (OVCAR-5) was 6% and the growth at 10 µM (NCI-H460) was -18%. For the same compound, the growth at 10 µM (SW-620) was 14%, the growth at 1 µM (HCT-116) was 80% and the CC50 (NCI-H226) was > 100 µM. The growth at 1 µM (MDA-MB-231) was 83%, the growth at 1 µM (CAKI-1) was 89% and the growth at 0.01 µM [4] was 99%. For the same compound, the growth at 0.01 µM (A549 [5]) was 94%, the growth at 1 µM (IGROV-1) was 93% and the growth at 0.01 µM (UO-31) was 87%. The growth at 0.1 µM (HCT-15) was 98% and the growth at 0.01 µM (TK-10 [6]) was 90%.

In the case of `O=S(=O)(Nc1ccccn1)c1ccc2nc(-c3ccccc3)c(-c3ccccc3)nc2c1`, the TGI (SF-539) is reported as > 100 µM, the CC50 (SF-539) is reported as > 100 µM and the growth at 100 µM (ACHN) is reported as 62%. It also gave a growth at 0.1 µM (HOP-62) of 101%, a growth at 0.01 µM (NCI-H322M) of 96% and a growth at 0.1 µM (HL-60(TB)) of 97%. For the same compound, the growth at 10 µM (MCF7) was -22%, the growth at 0.01 µM (NCI-H23) was 95% and the growth at 100 µM (OVCAR-3) was 45%. The growth at 0.1 µM (TK-10 [1]) was 99%, the growth at 100 µM [2] was 64% and the growth at 0.01 µM (A498) was 88%. For the same compound, the growth at 1 µM (SF-295) was 90%, the TGI (A549 [3]) was > 100 µM and the CC50 (A549 [3]) was > 100 µM. It also gave a growth at 10 µM (SNB-19) of 17%, a growth at 10 µM (OVCAR-5) of 8% and a growth at 10 µM (NCI-H460) of 1%. For the same compound, the growth at 10 µM (SW-620) was 14%, the growth at 1 µM (HCT-116) was 75% and the CC50 (NCI-H226) was > 100 µM. It also gave a growth at 1 µM (MDA-MB-231) of 89%, a growth at 1 µM (CAKI-1) of 102% and a growth at 0.01 µM [4] of 99%. For the same compound, the growth at 0.01 µM (A549 [5]) was 95%, the growth at 1 µM (IGROV-1) was 102% and the growth at 0.01 µM (UO-31) was 88%. For the same compound, the growth at 0.1 µM (HCT-15) was 98% and the growth at 0.01 µM (TK-10 [6]) was 92%.
